Laboratory results as given in ChEMBL document CHEMBL2440017, “Discovery of a potent, selective, and orally bioavailable histamine H3 receptor antagonist SAR110068 for the treatment of sleep-wake disorders” (Bioorg Med Chem Lett, 2013).

Key:
[1] = system: Cynomolgus monkey; assay: Cardiotoxicity in cynomolgus monkey assessed as PR, QRS, QTc interval at 10 mg/kg, iv; assay type: toxicity, organism-based, Macaca fascicularis; set-up: dose 10 mg/kg, route intravenous; settings: in vivo
Summary of the method: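 Anaesthetized cynomolgus monkeys dosed 10 mg/kg i.v. Arterial blood pressure, heart rate and ECG (PR, QRS, QTc intervals) monitored. Plasma drug sampled at 5, 15 and 30 min post-dose.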

[2] = system: Salmonella typhimurium; assay: Genotoxicity in Salmonella typhimurium at 3 to 1000 ug/ml by Ames 2 test in presence of human liver microsomes; assay type: toxicity, organism-based; settings: salmonella enterica subsp. enterica serovar typhimurium
Summary of the method: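 Ames II and micronucleus tests, Ames over 3–1000 µg/mL and MNT over 5–950 µg/mL. Each run with and without metabolic activation by human liver microsome preparations.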

[3] = AUC in Sprague-Dawley rat brain at 10 mg/kg, po; assay type: ADME, organism-based; set-up: dose 10 mg/kg, route oral
Summary of the method: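 Oral gavage at 10 mg/kg to male OF1 mice (vehicle 5% DMSO/0.5% MC/0.2% Tween80, 1.0 mg/mL) or male Sprague-Dawley rats (vehicle 0.5% MC/0.2% Tween80, 1.0 mg/mL). Plasma and brain exposure and half-life determined.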

[4] = Metabolic stability in rat microsomes; assay type: ADME, Microsome
Summary of the method: (§1)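 Percentage biotransformation measured in vitro in liver microsomes of each species.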

[5] = Metabolic stability in mouse microsomes; assay type: ADME, Microsome; summary of the method: as §1
[6] = system: Plasma; assay: Metabolic stability in dog plasma; assay type: ADME, cell-free, Canis lupus familiaris
Summary of the method: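 Compound stability measured in plasma of each species in vitro.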

[7] = Drug degradation in gastrointestinal tract simulation medium after 48 hrs at room temperature; assay type: physicochemical; settings: read-out: Drug degradation
Summary of the method: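 Compound kept 48 h at room temperature in water, aqueous solutions of pH 1.0–7.4, DMSO, or GI-tract simulation medium. Percent degradation measured.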

For Cc1cc(N2CC[C@H](N3CCC[C@@H]3C)C2)ccc1NC(=O)C1CCOCC1, the Activity [1] was “Non-toxic”, the Activity [2] was “Non-toxic” and the AUC [3] was 4200 ng·h/mL. The Stability [4] was “Stable”, the Stability [5] was “Stable” and the Stability [6] was “Stable”. The degraded at 48 h [7] was under 2%.
